From PubChem
Mot1-301 SUMO = blocks SUMOylation pathway, rescuing yeast Mot1-301 growth; S. cerevisiae Mot1-301 growth rescue, ATP luminescence, 38.5C; percent above DMSO median, 100 means doubled; growth rescue, % at 18.8 µM; actives 1% (n = 320,000); AID 2716;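 active means every valid replicate shows activation above 250% relative to neutral control wells; inactive means the rest, any valid replicate at or below 250%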
KCNQ1 inh = blocks the human KCNQ1 potassium channel; actives 1.3% (n = 310,000); P51787; CHO-K1 KCNQ1, FluxOR thallium flux fluorescence; active compounds read high; B-score at 10 µM;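 active means compounds whose thallium flux B-score, printed positive for inhibition, exceeds three library SD while starting fluorescence stays within three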;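 further: channel opened by potassium depolarization with thallium stimulus after 20 min compound exposure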
KCC2 mod = KCC2 (human) Cl- transport modulation; Q9H2X9; KCC2 cells, thallium flux FluoZin-2 fluorescence; B-score of Tl+ flux slope (higher = more flux/activation; lower = inhibition) at 10 µM; actives 2.2% (n = 190,000); AID 1456;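 active means thallium flux slope and its plate-corrected score both differing from the plate sample mean at a set confidence after two filtering rounds, in either direction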;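 further: slope of fluorescence scaled to starting intensity during 10 to 20 s after thallium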
AI-2 QS modul = modulates the Vibrio harveyi AI-2 quorum sensing system | Vibrio harveyi JMH597 AI-2 luminescence/OD600 ratio, 9 h; active compounds read low; strain lacks LuxN and CqsS sensors; 0 = neutral-control median | activity change, % at 7.5 µM | actives 0.4% (n = 300,000) | AID 2094; in the data active means activity change below about -75%, passing the limit was not always enough; inconclusive means no clear call, values can overlap the other calls;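 further: luminescence divided by OD600 gain over 9 h not by final OD600 alone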
hERG rescue = compounds protecting human hERG from proarrhythmic drug block; activation (rescue from dofetilide block), less the hit threshold, % at 10 µM; Q12809; actives 0.51% (n = 310,000); CHO-hERG, FluxOR thallium flux, dofetilide IC70 present; AID 1511;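 active means activation above the mean of controls blocked by dofetilide plus 5 SD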;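 further: thallium influx through hERG after potassium depolarization seen as dye fluorescence rise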
KCNQ1 act = human KCNQ1 channel potentiation or activation | P51787 | CHO-K1 KCNQ1, thallium flux FluxOR fluorescence; active compounds read high | B-score at 10 µM | actives 0.35% (n = 310,000);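 active means fluorescence ratio B-score, a plate-corrected score, at least three library SD, with initial intensity B-score within 5 SD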
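Medium – assay buffer, equal DMSO in all wells · Material – CHO-K1 cell line with stable KCNQ1 potassium channel expression · Signal – kinetic FluxOR thallium fluorescence, 10-s 1-Hz baseline, 110-s post-stimulus read · Compound – single concentration per compound, DMSO matched to controls · Schedule – 37 °C overnight plating, 90-min dark dye load, 20-min compound pretreatment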
KCC2 sec1 = confirmation of human KCC2 transport modulators; HEK293-KCC2, thallium flux, FluoZin2 fluorescence; active compounds read high; shares compounds with KCC2 mod; normalised thallium flux (F/F0 slope) at 10 µM; actives 15% (n = 3,700);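 active means thallium flux slope above the same plate's solvent-only control mean plus 3 SD; inconclusive means the two replicate wells disagree; inactive means no significant difference from solvent-only control wells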
KCC2 bumet counter = thallium flux persisting under bumetanide in KCC2 cells, counter-screen secondary assay; shares compounds with KCC2 mod; HEK293-KCC2 + bumetanide/ouabain, thallium flux FluoZin2; active compounds read high; normalized thallium flux at 10 µM; actives 49% (n = 3,700); AID 1714;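 active means thallium entry rate above the same plate's blocked-transporter control wells by more than 3 SD; inconclusive means the two repeat wells disagree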;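 further: raw slope of fluorescence over initial fluorescence between 10 and 20 s after thallium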
KCC2 sec2 = KCC2 (human) modulation, second secondary assay | shares compounds with KCC2 mod | HEK293-KCC2, thallium flux FluoZin2 fluorescence; actives lie on both sides; F/F0 rise rate, 10–20 s post-thallium | normalized thallium flux at 10 µM | actives 23% (n = 3,700) | AID 1715;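 active means thallium flux slope more than 3 SD above or below the plate's solvent-only control mean, mostly below; inconclusive means the two repeat wells disagreed; inactive means no significant shift from solvent-only controls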
HEK counter1 = counter-screen for KCC2 modulators: effect in parental HEK293 cells | shares compounds with KCC2 mod | thallium flux rate (normalised fluorescence) at 10 µM | actives 46% (n = 3,700) | thallium flux FluoZin2, ouabain; baseline-ratio fluorescence slope, 10–20 s after thallium | AID 1716;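 active means thallium flux rate significantly above the same plate's solvent-only control wells, beyond their mean plus 3 SD; inconclusive means the two replicate wells gave conflicting results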
KCC2 ouabain = KCC2 (human) modulation, ouabain retest; shares compounds with KCC2 mod; actives 48% (n = 3,700); HEK293-KCC2, thallium flux FluoZin2 fluorescence; bidirectional: low = inhibitor, high = activator; AID 1717; raw Tl+ flux slope (below DMSO = inhibition, above = activation) at 10 µM;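 active means thallium flux slope beyond 3 SD from same-plate DMSO control mean in most replicates, usually higher, sometimes lower; inconclusive means repeat tests gave conflicting results; inactive means no significant difference from controls in most replicates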;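 further: slope of initial-normalized fluorescence between seconds 10 and 20 after thallium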
HEK counter2 = counter-screen for KCC2 modulators: effect in parental HEK293 cells; shares compounds with KCC2 mod; thallium flux FluoZin-2 fluorescence slope; thallium flux slope at 10 µM; actives 33% (n = 3,700);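 active means thallium flux slope above the same plate's solvent-control mean plus 3 SD in both duplicate wells; inconclusive means duplicate wells that disagreed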;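 further: run without ouabain in cells lacking the KCC2 cotransporter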
A number is an active result; i = inactive; ? = inconclusive; nt = no result shown. Most compounds without a hit are left out; they make up all but 4.2% or so of the library.

SMILES | Mot1-301 SUMO | KCNQ1 inh | KCC2 mod | AI-2 QS modul | hERG rescue | KCNQ1 act | KCC2 sec1 | KCC2 bumet counter | KCC2 sec2 | HEK counter1 | KCC2 ouabain | HEK counter2
COc1ccc(CC(=O)NCc2ccc3c(c2)OCO3)cc1 | i | i | i | i | i | i | nt | nt | nt | nt | nt | nt
CCN(CC(=O)Nc1ccccc1Br)C1CCCCC1 | i | i | i | i | i | i | nt | nt | nt | nt | nt | nt
NC(=O)C1CCN(C(=S)NCCc2ccccc2)CC1 | i | i | 4.57 | i | i | i | i | i | i | i | i | i
CCOC(=O)c1ccc(NC(=O)CSc2nc(C)cc(=O)[nH]2)cc1 | i | i | nt | i | i | i | i | i | i | i | i | i
COc1ccc(Cc2n[nH]c(=S)o2)cc1 | i | i | i | i | i | i | nt | nt | nt | nt | nt | nt
O=C(N/N=C/c1ccc[nH]1)c1sc2ccccc2c1Cl | i | i | 9.75 | i | i | i | 0.0138 | 0.0938 | i | 0.0238 | 0.0502 | 0.0111
N#Cc1nc(Cc2cccc3ccccc23)oc1NCCN1CCOCC1 | i | i | -4.5 | i | i | i | i | i | 0.023 | i | ? | i
Cc1ccc2[nH]c3c(c2c1)CN(C(=O)CN(C)CC1OCCO1)CC3 | i | i | i | i | i | i | nt | nt | nt | nt | nt | nt
COc1ccccc1NC(=O)Cn1nnc(-c2ccccc2NC(=O)c2cc3ccccc3oc2=O)n1 | i | i | nt | i | i | i | nt | nt | nt | nt | nt | nt
Cc1n[nH]c(C)c1CCNC(=O)C1CCC(=O)N(CCc2cccc(F)c2)C1 (configuration not stated) | i | i | nt | i | i | i | nt | nt | nt | nt | nt | nt
COC(=O)c1ccc(NC(=O)CSC2=NC(=O)C(c3ccccc3)C(=O)N2)cc1 (configuration not stated) | i | i | 9.2 | i | i | i | i | ? | i | i | i | ?
Cc1ccc(C)c(S(=O)(=O)N2CCN(CC(=O)N3CCc4ccccc4C3)CC2)c1 | i | i | -4.1 | i | i | i | i | i | i | i | 0.022 | ?
CC(C)=CCC[C@](C)(O[C@@H]1O[C@H](CO[C@@H]2O[C@H](CO)[C@@H](O)[C@H](O)[C@H]2O)[C@@H](O)[C@H](O)[C@H]1O)C1CC[C@]2(C)C1C(=O)CC1[C@@]3(C)CC[C@H](O[C@H]4O[C@@H](CO)[C@H](O)[C@@H](O)[C@@H]4O)C(C)(C)C3CC[C@]12C (some centres not stated) | i | nt | nt | nt | nt | nt | nt | nt | nt | nt | nt | nt
Cc1ccsc1C(=O)Nc1ccc(S(=O)(=O)N2CCOCC2)cc1 | i | nt | nt | nt | nt | nt | nt | nt | nt | nt | nt | nt
C[C@H]1CC[C@H]2C(=O)N3[C@H](c4cccc(N5CCCC5=O)c4)[C@@H](C)CC[C@H]3C(=O)N2[C@@H]1c1cccc(N2CCCC2=O)c1 | i | i | 4.91 | i | i | i | i | i | ? | i | i | i
CCSc1nc(=S)cc(C)[nH]1 | i | i | 45.6 | i | 25.4 | 24 | 0.0272 | 0.0519 | ? | 0.0335 | 0.0433 | 0.018
C=CCc1cccc2cc(C(=O)NNC(=O)c3ccncc3)c(=O)oc12 | i | i | 4.79 | i | i | i | i | i | i | i | i | i
Cc1ccc(C)c(NC(=O)CSc2nnc([C@@H](N)Cc3ccccc3)o2)c1 | i | i | -4.3 | i | i | i | i | i | ? | i | 0.014 | ?
O=C(c1ccc(O)cc1)c1ccc(O)cc1O | i | i | i | i | i | i | nt | nt | nt | nt | nt | nt
CCN(C(=O)CSc1nc2ccccc2c(=O)n1-c1ccc(C)cc1)C1CCS(=O)(=O)C1 (configuration not stated) | i | i | i | i | i | i | nt | nt | nt | nt | nt | nt
O=C(NC1CC1)c1ccc2c(c1)S(=O)(=O)c1cc(Cl)ccc1C2=O | i | nt | nt | nt | nt | nt | nt | nt | nt | nt | nt | nt
O=C(Nc1ccncc1)Nc1ccncc1 | i | i | nt | i | i | i | nt | nt | nt | nt | nt | nt
O=C(NCC1COc2ccccc2O1)c1ccccc1 (configuration not stated) | i | i | i | i | i | i | nt | nt | nt | nt | nt | nt
COc1cc(/C=C2\SC(=S)N(NS(=O)(=O)c3ccc(C)cc3)C2=O)ccc1O | i | i | -4.9 | i | i | i | i | -0.0052 | 0.018 | 0.0044 | 0.0057 | ?
O=C(NC(=S)Nc1ccccc1[N+](=O)[O-])c1ccccc1Cl | i | i | 18.7 | i | i | i | ? | 0.0336 | i | 0.019 | 0.0297 | 0.0133
SMILES | Mot1-301 SUMO | KCNQ1 inh | KCC2 mod | AI-2 QS modul | hERG rescue | KCNQ1 act | KCC2 sec1 | KCC2 bumet counter | KCC2 sec2 | HEK counter1 | KCC2 ouabain | HEK counter2
COc1cccc(OC)c1C(=O)Nc1cccc2c1CCCC2 | i | i | nt | i | i | i | nt | nt | nt | nt | nt | nt
COc1cc(OC)cc(C(C(=O)NCc2ccccc2)N(Cc2ccco2)C(=O)c2ccno2)c1 (configuration not stated) | i | i | -2.85 | i | i | i | i | i | i | i | i | i
CC(/C=C1\SC(=S)N(C(C(=O)O)C(C)C)C1=O)=C\c1ccccc1 (configuration not stated) | i | i | -3.3 | i | i | i | i | i | 0.025 | i | ? | i
COc1ccc(-c2csc(NC(=S)NC(=O)c3cc4ccccc4o3)n2)cc1Br | i | i | nt | i | i | i | nt | nt | nt | nt | nt | nt
CC1Cc2ccccc2N1c1ncnc2c1nnn2Cc1ccccc1 (configuration not stated) | i | i | i | i | i | i | nt | nt | nt | nt | nt | nt
Cc1ccc(NC(=O)CSc2nnc(C)c(=O)n2N)cc1Cl | i | i | nt | i | i | i | nt | nt | nt | nt | nt | nt
CC(C)CNC(=S)NC(=O)c1csc([N+](=O)[O-])c1 | i | i | 30.7 | ? | i | i | ? | 0.0687 | i | 0.0206 | 0.0365 | 0.0146
Cc1onc(-c2ccccc2)c1C(=O)NNC(=S)NC(=O)/C=C/c1ccccc1 | i | i | 6.3 | i | i | i | 0.013 | 0.037 | i | 0.017 | 0.035 | 0.012
CC12CC(NC(=O)N1c1cccc(C(=O)NCc3ccccc3)c1)c1ccccc1O2 (configuration not stated) | i | i | nt | i | i | i | i | ? | i | i | i | i
